Source: ChEMBL document CHEMBL4837210 (Eur J Med Chem, 2021)
In brackets after ≈: the same amount, converted by molar mass.

What was measured:
Streptococcus pyogenes [1] = test: Antibacterial activity against erythromycin-susceptible Streptococcus pyogenes clinical isolate 1 assessed as bacterial growth inhibition incubated for 24 hrs by CLSI protocol based broth microdilution method; assay type: functional
[2] = tested on: Staphylococcus epidermidis; test: Antibacterial activity against penicillin-resistant Staphylococcus epidermidis assessed as inhibition of bacterial growth measured by broth microdilution method; assay type: functional; settings: time 24 hrs
Bacillus pumilus = test: Antibacterial activity against penicillin-susceptible Bacillus pumilus CMCC 63202 assessed as bacterial growth inhibition by broth dilution method; assay type: functional; settings: time 24 hrs
In short: (§1)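 Broth microdilution in Mueller Hinton broth. A 0.5 McFarland suspension was diluted tenfold, giving an inoculum of 1.5 × 10⁷ cfu/mL. This was added to 2-fold serial compound dilutions from […]. Plates were incubated aerobically at 37 °C for 24 h. MIC was the lowest concentration with no visible turbidity.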

Staphylococcus aureus [3] = test: Antibacterial activity against methicillin-resistant Staphylococcus aureus ATCC 43300 assessed as inhibition of bacterial growth by broth microdilution method; assay type: functional; settings: time 24 hrs
In short: (§2)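 Broth microdilution MIC. A 0.5 McFarland suspension was diluted 10-fold and added at 1.5 × 10⁷ cfu/mL to 2-fold dilutions (0.125–64) in Mueller Hinton broth. Incubated aerobically 24 h at 37 °C. MIC was the lowest concentration with no visible turbidity.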

Enterococcus faecalis [4] = test: Antibacterial activity against vancomycin-resistant Enterococcus faecalis ATCC 51299 assessed as bacterial growth inhibition incubated for 24 hrs by CLSI protocol based broth microdilution method; assay type: functional
Staphylococcus aureus [5] = test: Antibacterial activity against erythromycin-susceptible Staphylococcus aureus ATCC 25923 assessed as bacterial growth inhibition incubated for 24 hrs by CLSI protocol based broth microdilution method; assay type: functional
Bacillus subtilis = test: Antibacterial activity against penicillin-susceptible Bacillus subtilis ATCC 9372 assessed as bacterial growth inhibition incubated for 24 hrs by CLSI protocol based broth microdilution method; assay type: functional
Enterococcus faecium [6] = test: Antibacterial activity against vancomycin-resistant Enterococcus faecium ATCC 51559 assessed as bacterial growth inhibition incubated for 24 hrs by CLSI protocol based broth microdilution method; settings: ATCC 51559, 24 h
Staphylococcus aureus [7] = test: Antibacterial activity against Staphylococcus aureus assessed as inhibition of bacterial growth measured by broth microdilution method; assay type: functional; settings: time 24 hrs; in short: as §1
Streptococcus pyogenes [8] = test: Antibacterial activity against erythromycin-resistant Streptococcus pyogenes 2 assessed as bacterial growth inhibition incubated for 24 hrs by CLSI protocol based broth microdilution method; assay type: functional
Enterococcus faecalis [9] = test: Antibacterial activity against vancomycin-susceptible Enterococcus faecalis ATCC 29212 assessed as bacterial growth inhibition incubated for 24 hrs by CLSI protocol based broth microdilution method; assay type: functional
Pseudomonas aeruginosa = test: Antibacterial activity against penicillin-susceptible Pseudomonas aeruginosa ATCC27853 assessed as bacterial growth inhibition incubated for 24 hrs by CLSI protocol based broth microdilution method; assay type: functional
Escherichia coli = test: Antibacterial activity against penicillin-susceptible Escherichia coli ATCC 25922 assessed as inhibition of bacterial growth measured by broth microdilution method; assay type: functional; settings: time 24 hrs; in short: as §1
Enterococcus faecium [10] = test: Antibacterial activity against vancomycin-susceptible Enterococcus faecium ATCC19434 assessed as bacterial growth inhibition incubated for 24 hrs by CLSI protocol based broth microdilution method; settings: ATCC19434, 24 h
Staphylococcus aureus [11] = test: Antibacterial activity against penicillin-resistant Staphylococcus aureus assessed as inhibition of bacterial growth measured by broth microdilution method; assay type: functional; settings: time 24 hrs; in short: as §2

Structure (SMILES) | MIC (Streptococcus pyogenes [1]) [µg/mL] | MIC [2] [µg/mL] | MIC (Bacillus pumilus) [µg/mL] | MIC (Staphylococcus aureus [3]) [µg/mL] | MIC (Enterococcus faecalis [4]) [µg/mL] | MIC (Staphylococcus aureus [5]) [µg/mL] | MIC (Bacillus subtilis) [µg/mL] | MIC (Enterococcus faecium [6]) [µg/mL] | MIC (Staphylococcus aureus [7]) [µg/mL] | MIC (Streptococcus pyogenes [8]) [µg/mL] | MIC (Enterococcus faecalis [9]) [µg/mL] | MIC (Pseudomonas aeruginosa) [µg/mL] | MIC (Escherichia coli) [µg/mL] | MIC (Enterococcus faecium [10]) [µg/mL] | MIC (Staphylococcus aureus [11]) [µg/mL]
COc1ccc2cc3[n+](cc2c1OC)CCc1cc2c(cc1-3)OCO2.[Cl-] [BERBERINE CHLORIDE] | > 64 | > 64 | > 64 | > 64 | > 64 | 64 | > 64 | > 64 | > 64 | 64 | > 64 | > 64 | > 64 | > 64 | 
C[n+]1c2ccccc2c(-c2ccc(-c3ccccc3)cc2)c2ccccc21.[I-] | 0.5 | 2 | 1 | 16 | 4 | 0.125 | 1 | 2 | 0.25 | 1 | 4 | > 64 | 64 | 4 | 8
CCCCc1ccc(-c2c3ccccc3[n+](C)c3ccccc23)cc1.[I-] | 1 | 2 | 1 | 2 | 4 | 0.03 | 0.5 | 2 | < 0.125 | 2 | 4 | > 64 | 64 | 4 | 8
CN[C@H](CC(C)C)C(=O)N[C@H]1C(=O)N[C@@H](CC(N)=O)C(=O)N[C@H]2C(=O)N[C@H]3C(=O)N[C@H](C(=O)N[C@H](C(=O)O)c4cc(O)cc(O)c4-c4cc3ccc4O)[C@H](O)c3ccc(c(Cl)c3)Oc3cc2cc(c3O[C@@H]2O[C@H](CO)[C@@H](O)[C@H](O)[C@H]2O[C@H]2C[C@](C)(N)[C@H](O)[C@H](C)O2)Oc2ccc(cc2Cl)[C@H]1O [VANCOMYCIN] | 0.25 (≈ 0.173 µM) |  | 2 (≈ 1.38 µM) |  |  |  | 0.5 (≈ 0.345 µM) |  |  | 1 (≈ 0.69 µM) |  | > 64 | > 64 | 2 (≈ 1.38 µM) | 
C[n+]1c2ccccc2c(C#Cc2ccc(-c3ccccc3)cc2)c2ccccc21.[I-] | 16 | 8 | 8 | 16 | > 64 | 8 | 8 | > 64 | 16 | 16 |  | > 64 | > 64 |  | 16
C[n+]1c2ccccc2c(/C=C/c2ccc(Cl)cc2Cl)c2ccccc21.[I-] | 0.25 | 2 | 2 | 1 | 8 | 0.5 | 0.5 | 4 | 1 | 0.5 | 2 | > 64 | 32 | 4 | 2
CCc1ccc(C#Cc2c3ccccc3[n+](C)c3ccccc23)cc1.[I-] | 4 | 8 | 2 | 2 | 8 | 2 | 2 | 4 | 2 | 4 | 2 | > 64 | > 64 | 4 | 4
C[n+]1c2ccccc2cc2ccccc21.[I-] | > 64 | > 64 | > 64 | > 64 | > 64 | > 64 | > 64 | > 64 | > 64 | > 64 | > 64 | > 64 | > 64 | > 64 | 
Cc1cccc(C#Cc2c3ccccc3[n+](C)c3ccccc23)c1.[I-] | 4 | 4 | 2 | 2 | 8 | 2 | 2 | 4 | 2 | 4 | 4 | > 64 | > 64 | 8 | 2
